# Source: PubChem BioAssay
# Compounds with a hit are over-represented: about 1.9% of the library has one in this group of screens.
# SR-BI uptake up – activators of SR-BI mediated HDL lipid uptake; CHO ldlA[mSR-BI] cells, DiI-HDL uptake fluorescence, 3 h; 100 = double the neutral-control signal; AID 504775; 0.096% of 320,000 active; activation, % at 12.5 µM;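 active means mean replicate activation of at least 60% and every replicate at or above 60%; inconclusive means mean or all-replicate condition met, but not both; inactive means mean below 60% and not all replicates reaching 60%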;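 further: 0% = median plate neutral-control signal and 100% = twice that signal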
#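 Material – SR-BI-overexpressing, LDLR-lacking CHO cells · Medium – BSA-supplemented, HEPES-buffered Ham's F12, pH 7.4 · Doses – single concentration · Times – compound with DiI-HDL co-incubation, 3 h at 37 °C · Measured by – bottom-read fluorescence, 550/595 nm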
# Rtt109 Vps75 – blocks Candida albicans Rtt109/Vps75 acetyltransferase activity | Q5AAJ8 | purified Rtt109/Vps75, ThioGlo CoA-SH fluorescence, 4 h | inhibition, % at 34.9 µM | 0.16% of 330,000 active | AID 540336;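 active means inhibition of at least 50% in every replicate; inconclusive means best replicate reaches 50% inhibition but some replicates fall short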
# Target sequence (Q5AAJ8 whole entry, looked up): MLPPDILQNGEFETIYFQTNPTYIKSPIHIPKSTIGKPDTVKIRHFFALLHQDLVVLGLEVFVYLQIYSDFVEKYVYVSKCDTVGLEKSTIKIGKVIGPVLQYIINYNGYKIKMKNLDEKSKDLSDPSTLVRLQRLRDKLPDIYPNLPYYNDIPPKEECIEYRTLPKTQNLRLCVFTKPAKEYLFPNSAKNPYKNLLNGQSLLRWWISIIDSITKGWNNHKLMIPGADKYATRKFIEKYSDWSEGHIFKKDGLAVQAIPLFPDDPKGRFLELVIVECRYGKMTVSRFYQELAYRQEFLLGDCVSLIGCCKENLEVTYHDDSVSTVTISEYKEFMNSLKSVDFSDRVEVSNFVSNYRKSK
# PglD DTNB – PglD (C. jejuni) enzyme inhibition; purified PglD enzyme, DTNB colorimetric CoA detection; inhibition, % at 12.5 µM; 0.098% of 360,000 active; AID 602405; in the data active means inhibition above about 16%, passing the limit was not always enough; inconclusive means no clear call, values can overlap the other calls
# HIV Env fusion – blocks HIV Env-driven cell-cell fusion. inhibition, % at 12.3 µM. AID 651610. HeLa-JRFL Env/CEM21 cell fusion, luciferase. 1.1% of 360,000 active;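 active means mean replicate inhibition score of at least 50 and every replicate individually at or above 50; inconclusive means only one of the two criteria met; inactive means mean below 50 and not all replicates reaching 50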;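 further: 0% = plate neutral controls and 100% = maraviroc near 300 nM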
# SR-BI HDL uptake – inhibitors of mouse SR-BI mediated HDL lipid uptake; Q61009; ldlA[mSR-BI] CHO cells, DiI-HDL uptake fluorescence, 3 h; inhibition, % at 12.5 µM; 0.96% of 320,000 active; AID 488896;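 active means mean replicate inhibition of at least 70% and a set share of replicates each scoring 70 or more; inconclusive means meets just one of the two criteria; inactive means fails both criteria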;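 further: 0% = median of neutral control wells and 100% = median of positive control wells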
# Glyco luc inh – N-linked glycosylation inhibition; 0.23% of 360,000 active; AID 588692; reporter increase, % at 12.5 µM; D54 ERlucT glycosylation luciferase reporter, 24 h; percent of 100 nM tunicamycin response;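 active means mean luciferase reporter signal, scaled so untreated is 0 and the glycosylation-blocking control 100, at or above a set limit in every replicate; inconclusive means mean reaches the limit but not every replicate does; inactive means mean below the limit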;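 further: luciferase carries N-glycosylation sites so blocking glycosylation raises the light; 0% = median of neutral control wells and 100% = median of 100 nM tunicamycin wells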
# PglD inh SP – blocks Campylobacter jejuni PglD acetyltransferase activity; shares compounds with PglD DTNB; Purified C. jejuni PglD, DTNB absorbance 412 nm; inhibition, % at 20 µM; 320 tested, under 10 active; AID 743156;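 active means mean inhibition across replicates of at least 20% with every single replicate also at 20% or more; inconclusive means mean inhibition at least 20% but some replicate falls below 20%; inactive means mean inhibition under 20% and not all replicates reach it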;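 further: initial rate of CoA release by acetyl transfer from AcCoA to the UDP-4-amino sugar; 0% = median of neutral control wells and 100% = median of positive control wells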
# * marks the source's active call; other numbers are inactive results; ? = inconclusive; . = no result shown; ! = not confirmed by another sample; [ ] = remark or other dose.
SMILES,SR-BI uptake up,Rtt109 Vps75,PglD DTNB,HIV Env fusion,SR-BI HDL uptake,Glyco luc inh,PglD inh SP
CCNC(=O)Nc1ccc2c(c1)C(=O)N(C)[C@H]1CC[C@@H](CC(=O)Nc3ccccc3)O[C@@H]1CO2,.,.,-2,-27[16.7 µM],.,.,.
Cc1sc(NC(=O)COc2ccccc2)c(C#N)c1-c1ccccc1,2,8,6,-108,-2,-1,.
CNC(=O)C[C@@H]1CC[C@H]2[C@@H](COC[C@@H](O)CN2Cc2ccc(C(F)(F)F)cc2)O1,.,.,1,.,.,.,.
O=C(Nc1ccc2ncccc2c1)Nc1ccc2ncccc2c1,-26,14,4,-4,26,-2,.
Cc1ccc2cc(C3CC(c4ccco4)=NN3C(=O)CCCC(=O)O)c(Cl)nc2c1 (stereo not given),.,-6,34*,14,.,1,2
O=C(Nc1nc2ccccc2s1)c1cc(-c2ccco2)nc2ccccc12,-16,-4,.,22,16,-5,.
CCC(=O)N1CC[C@H]2[C@H](CO)Nc3ccc(-c4ccc(F)cc4)cc3[C@H]21,.,.,-1,.,.,.,.
Cc1noc(C)c1S(=O)(=O)N(C)C[C@H]1Oc2ccc(N(C)C)cc2CC(=O)N([C@H](C)CO)C[C@H]1C,.,.,0,1[16.7 µM],.,.,.
CO[C@@H]1CN(C)C(=O)c2ccc(NS(=O)(=O)c3cn(C)cn3)cc2OC[C@@H](C)N(Cc2ccc(C(F)(F)F)cc2)C[C@H]1C,.,.,1,.,.,.,.
Cc1c(C(=O)O)sc2nc(/C=C/c3cccc(O)c3)[nH]c(=O)c12,14,-4,45*,9,-14,1,79*
C[C@H]1CN([C@@H](C)CO)C(=O)c2cc(NC(=O)Cc3cn(C)c4ccccc34)ccc2O[C@@H]1CN(C)C(=O)Nc1ccccc1,.,.,2,8[16.7 µM],.,.,.
CC(C)(C)c1cc[n+](-c2[nH]c(=O)sc2/C=N/NC([S-])=Nc2ccccc2)cc1,5,3,21*,7,-5,5,3
O=C(C[C@H]1C=C[C@H](NC(=O)C2CCOCC2)[C@H](CO)O1)NCC1CCCCC1,.,.,1,-3[16.7 µM],.,.,.
CCN(CC)C1CCN(C(=O)c2ccc(OC3CCN(C(=O)CCOC)CC3)cc2)C1 (stereo not given),.,.,26*,-2,.,-1,5
O=C(C[C@@H]1CC[C@H]2[C@@H](COC[C@@H](O)CN2C(=O)c2ccccc2F)O1)N1CCOCC1,.,.,-1,.,.,.,.
CC(=O)c1ccc(N2CCN(CCC#N)CC2)c(F)c1,-10,10,26*,.,10,2,1
COc1ccc2[nH]c3c(c2c1)CCC/C3=N\N,-61,-5,1,36,61,-2,.
COc1cccc(C(=O)NNC(=O)C(=O)Nc2cccc(Cl)c2C)c1,.,0,22*,-28,.,2,10
O=C(NCC[C@H]1CC[C@H](NC(=O)Nc2cc(F)ccc2F)[C@H](CO)O1)Nc1ccc(Cl)cc1,.,.,1,2[16.7 µM],.,.,.
Cc1ccccc1-c1cnc2c(c1)C(=O)N([C@@H](C)CO)C[C@@H](C)[C@@H](CN(C)C(=O)c1ccncc1)O2,.,.,1,-3[16.7 µM],.,.,.
O=C(COc1ccc(S(=O)(=O)N2CCCCC2)cc1)N1CCCCCC1,3,5,21*,.,-3,0,-5
C[C@H]1CN([C@@H](C)CO)C(=O)c2cccc(NC(=O)C3CC3)c2O[C@H]1CN(C)C(=O)NC1CCCCC1,.,.,2,5[16.7 µM],.,.,.
COc1ccc2c(c1OC)C(=O)OC2C1c2c(cc3c(c2OC)OCO3)CCN1C (stereo not given),2,8,-2,11,1,1,.
Cc1ccc2nc(C)cc(OCC(=O)O)c2c1,43,-14,21*,-3,-43,0,-4
O=C(NCc1cccnc1)C1CC(c2cccc(Br)c2)=NO1 (stereo not given),-4,17,23*,-5,4,7,-5
SMILES,SR-BI uptake up,Rtt109 Vps75,PglD DTNB,HIV Env fusion,SR-BI HDL uptake,Glyco luc inh,PglD inh SP
CCOc1ccc(N(CC(=O)NCCCOC)S(C)(=O)=O)cc1,13,0,2,.,-13,1,.
COC(=O)Cn1c2ccc(F)cc2c2nc(C)sc21,5,-5,4,5,-5,1,.
O=[N+]([O-])c1ccc(O)c(-c2cc(C(F)(F)F)nc(-c3ccccc3)n2)c1,3,0,25*,60*,-3,-13,1
CSc1ccccc1NC(=O)CN(Cc1ccc(Cl)cc1)S(C)(=O)=O,-19,2,1,.,19,-2,.
C[C@@H]1CN([C@H](C)CO)C(=O)c2cccc(NC(=O)Nc3ccccc3)c2O[C@@H]1CN(C)Cc1ccc(Cl)c(Cl)c1,.,.,3,-90[16.7 µM],.,.,.
Cc1ccc(NC(=O)CCNC(=O)c2ccc(Br)cc2)nc1,10,5,0,13,-10,3,.
COc1ccc(NC(=O)/C(C#N)=C\c2ccc(Br)o2)cc1,.,-7,.,-6,.,0,.
OC[C@H]1[C@H](c2ccc(-c3ccccc3F)cc2)[C@H]2CN(Cc3ccncc3)CCCCN21,.,.,-2,.,.,.,.
CO[C@@H]1CN(C)C(=O)c2ccc(NC(=O)CN(C)C)cc2OC[C@@H](C)N(C(=O)C2CCOCC2)C[C@H]1C,.,.,-2,2[16.7 µM],.,.,.
O=C(Nc1ccccc1N1CCOCC1)c1cc2ccccc2o1,.,-5,-6,-20,.,6,.
Nc1n[nH]c(-c2ccccc2)c1-c1ccccc1,20,-14,33*,.,-20,-1,-3
Cc1ccc(N(CC(=O)NC(C)c2ccccc2)S(=O)(=O)c2c(C)noc2C)cc1 (stereo not given),14,1,27*,7,-14,0,-5
COc1ccc(-c2n[nH]c(=S)n2N)c(OC)c1,11,3,21*,9,-11,2,-1
CN(C)c1nc(OCC(=O)NC(C)(C)C)nc(N(C)C)n1,-15,2,22*,.,15,0,1
CC(=O)NCC(=O)OCC(=O)c1ccc(Cl)cc1,5,.,26*,14,-5,3,4
CCCCN1C(=O)c2ccc(C(=O)Nc3ccc(C)c(S(=O)(=O)N(C)C)c3)cc2C1=O,-50,6,25*,15,50,-3,-1
O=S(=O)(c1ccccc1)N1CCCCN2[C@@H](CO)[C@H](c3ccc(-c4ccccc4)cc3)[C@@H]2C1,.,.,-3,.,.,.,.
Nc1c(N2CCCC2)c2ccccc2oc1=O,-2,-13,21*,-2,2,0,-4
COC(=O)C[C@H]1C[C@H]2c3cc(NC(=O)Nc4ccccc4)ccc3O[C@H]2[C@H](CO)O1,.,.,1,0[16.7 µM],.,.,.
CC(C)NC(=O)N(C)C[C@H]1Oc2cc(C#Cc3ccc(F)cc3)ccc2S(=O)(=O)N([C@H](C)CO)C[C@H]1C,.,.,21*!,23[16.7 µM],.,-1,10
